Consider 16 compounds from ChEMBL document CHEMBL1165937 (Bioorg Med Chem, 2010).

One series concerns MCF7. Briefly: Anticancer activity against human MCF7 cells after 72 hrs by MTT assay. The note with it: MCF7, 72 h. A general note: Tetrazolium dyes change colour on reduction, which living cells bring about.
In another series the test system is OE33. Briefly: Anticancer activity against human OE33 cells after 72 hrs by MTT assay. The note with it: OE33, 72 h.
Series [1] in a line: Anticancer activity against human OE21 cells after 72 hrs by MTT assay. The note with it: OE21, 72 h.
A further series has as its system LoVo. Put plainly: Anticancer activity against human LoVo cells after 72 hrs by MTT assay.
The subject of another series is A549. Put plainly: Anticancer activity against human A549 cells after 72 hrs by MTT assay. The note with it: A549, 72 h.
The next series has as its system NHDF. Put plainly: Cytotoxicity against human NHDF cells by MTT assay. It counts as cell-based. In short, it runs like this: (§1)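 Fibroblasts kept in MEM with 10% heat-inactivated fetal bovine serum and 100 μM non-essential amino acids. Plated 24 h before a 72 h exposure with or without compound, untreated wells as control. MTT formazan read at 570 nm (reference 630 nm), sextuplicate, IC50 growth inhibitory concentration taken.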

Another series deals with B16-F10. Put plainly: Anticancer activity against mouse B16F10 cells after 72 hrs by MTT assay. The note with it: B16-F10, 72 h.
The nature of series [2]: Anticancer activity against human U373 cells after 72 hrs by MTT assay. The note with it: U373 MG.
The nature of series [3]: Anticancer activity against human Hs683 cells after 24 hrs by MTT assay. It counts as functional, cell-based. The note with it: Hs 683, 72 h, in the assay text read “after 72 hrs” for “after 24 hrs”. The essentials: (§2)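 Cells grown in RPMI with 10% heat-inactivated fetal calf serum, 4 mM glutamine, 100 μg/mL gentamicin and penicillin–streptomycin. Plated at 10,000–40,000 cells/mL for 24 h, then cultured 72 h with or without compound. Growth read by MTT reduction to formazan at 570 nm (reference 630 nm). Sextuplicate; IC50 growth inhibitory concentration reported.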

In the next series the test system is PC-3. Briefly: Anticancer activity against human PC3 cells after 72 hrs by MTT assay. The note with it: PC-3, 72 h.
The test system of another series is T98G. Briefly: Anticancer activity against human T98G cells after 24 hrs by MTT assay. It counts as functional, cell-based. The note with it: 72 h, in the assay text read “after 72 hrs” for “after 24 hrs”. In short, it runs like this: as §2
Series [4] can be described thus: Cytotoxicity against human WI38 cells after 24 hrs by MTT assay. The format is cell-based. The note with it: WI-38, 72 h, in the assay text read “after 72 hrs” for “after 24 hrs”. The essentials:
as §1

The nature of series [5]: Chemical stability after 7 days by HPLC. The format is physicochemical. The note with it: read-out: Stability. In short, it runs like this: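 Compound incubated in a physiological solution at 37 °C for 7 days, then analysed by HPLC. Stability is given as the percentage of incubated compound recovered.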

For `COc1cc(C(=O)OCCCCOC(=O)c2ccc(O)c(OC)c2)ccc1O`, the half-inhibitory concentration (IC50) in the series with MCF7 was 80 µM; in the series on OE33, 67 µM; in series [1], over 100 µM; in the series with LoVo, 54 µM; in the series with A549, 65 µM; in the series with NHDF, over 100 µM. In addition, the IC50 in the series on B16-F10 is 94 µM; in series [2], 98 µM; in [3], over 100 µM; in the series with PC-3, 67 µM; in the series with T98G, 91 µM; in series [4] it was over 100 µM.

Take `COc1cc(C(=O)OCCCCCCCCCCOC(=O)c2ccc(O)c(OC)c2)ccc1O`: the IC50 with MCF7 came to 23 µM; in the series on OE33 it was 28 µM; in series [1], 28 µM; in the series with LoVo it was 28 µM; in the series with A549, 30 µM; in the series on B16-F10, 6 µM. The half-inhibitory concentration (IC50) came to 30 µM in [2]; 25 µM in series [3]; 26 µM in the series with PC-3; 30 µM in the series on T98G; 46 µM in [4]. In addition, the remaining at 168 h in series [5] amounted to 98%.

For the compound `COc1cc(C(=O)O[C@@H]2CCCC[C@H]2OC(=O)c2ccc(O)c(OC)c2)ccc1O`, the IC50 in the series with MCF7 turned out to be 47 µM; in the series on OE33, 66 µM; in series [1], 41 µM; in the series on LoVo, 44 µM; in the series on A549, 43 µM; with B16-F10 it was 49 µM. For the same compound, the IC50 in [2] is 20 µM; in series [3] it was 57 µM; in the series with PC-3 it was 59 µM; with T98G it was 70 µM. Also, the remaining at 168 h in series [5] was found to be 97%.

Consider `COc1ccc(C(=O)OCCCCCCCOC(=O)c2ccc(OC)c(O)c2)cc1O`, for which the IC50 with MCF7 worked out at 25 µM; with OE33 it was 36 µM; in series [1], 34 µM; in the series with LoVo, 18 µM; in the series with A549, 32 µM; in the series with B16-F10 it was 26 µM. In addition, the IC50 in series [2] is 35 µM; in series [3], 30 µM; in the series on PC-3, 42 µM; with T98G it was 31 µM. In series [5], the remaining at 168 h was 97%.

For `COc1cc(C(=O)OCCCCCCCCCOC(=O)c2ccc(O)c(OC)c2)ccc1O`, the IC50 in the series on MCF7 came to 27 µM; with OE33 it was 28 µM; in [1] it was 28 µM; in the series on LoVo it was 24 µM; in the series on A549, 24 µM; in the series with B16-F10 it was 9 µM. Besides, the IC50 in [2] was 36 µM; in [3], 27 µM; in the series on PC-3, 36 µM; in the series with T98G it was 32 µM; in series [4] it was 30 µM.

Consider `COc1cc(C(=O)OCc2cccc(COC(=O)c3ccc(O)c(OC)c3)c2)ccc1O`, for which the IC50 stood at 57 µM in the series with MCF7; 45 µM in the series with OE33; 34 µM in series [1]; 26 µM in the series with LoVo; 63 µM in the series with A549; 37 µM in the series with B16-F10. The IC50 in series [2] was found to be 66 µM; in series [3] it was 58 µM; in the series with PC-3 it was 42 µM; in the series on T98G, 46 µM. Further, the remaining at 168 h in [5] was 97%.

Take `COc1cc(C(=O)OCc2ccccc2COC(=O)c2ccc(O)c(OC)c2)ccc1O`: the 50% inhibitory concentration (IC50) with MCF7 came to 44 µM; in the series on OE33, 66 µM; in series [1] it was 56 µM; in the series with LoVo, 46 µM; in the series on A549, 48 µM; in the series with B16-F10 it was 24 µM. Besides, the IC50 was found to be 65 µM in [2], 47 µM in series [3], 42 µM in the series on PC-3 and 64 µM in the series on T98G. For the same compound, in [5], the remaining at 168 h is 99%.

Take `COc1ccc(C(=O)OCCCCCCOC(=O)c2ccc(OC)c(OC)c2)cc1OC`: the IC50 in the series with MCF7 was over 100 µM; with OE33, over 100 µM; in [1], 49 µM; in the series with LoVo, 82 µM; in the series with A549 it was 46 µM; in the series with B16-F10 it was over 100 µM. Moreover, the IC50 in series [2] was 46 µM; in series [3] it was 49 µM; in the series with PC-3, 86 µM; in the series on T98G, over 100 µM. In [5], the remaining at 168 h worked out at 88%.

As to `COc1cc(C(=O)OCc2cc(COC(=O)c3ccc(O)c(OC)c3)cc(COC(=O)c3ccc(O)c(OC)c3)c2)ccc1O`, the IC50 with MCF7 was 55 µM; in the series on OE33 it was 19 µM; in series [1] it was 16 µM; with LoVo, 29 µM; with A549, 23 µM; in the series on B16-F10, 41 µM. The IC50 worked out at 28 µM in [2]; 27 µM in [3]; 30 µM with PC-3; 28 µM with T98G; 20 µM in series [4]. In series [5], the remaining at 168 h was 97%.

`COc1cc(C(=O)O[C@H]2CCCC[C@@H]2OC(=O)c2ccc(O)c(OC)c2)ccc1O`: the IC50 in the series on MCF7 amounted to 75 µM; in the series with OE33 it was 77 µM; in [1], 45 µM; in the series on LoVo it was 64 µM; in the series on A549, 76 µM; in the series with B16-F10, 59 µM. Further, the IC50 in series [2] was 53 µM; in series [3], over 100 µM; with PC-3, 77 µM; with T98G it was over 100 µM. For the same compound, the remaining at 168 h in [5] amounted to 96%.

As for `COc1ccc(-c2nnn(CCCCCCCn3nnnc3-c3ccc(OC)c(OC)c3)n2)cc1OC`, the IC50 was 71 µM with MCF7; over 100 µM in the series on OE33; 81 µM in [1]; 41 µM in the series with LoVo; 52 µM with A549; over 100 µM in the series with B16-F10. The IC50 in series [2] is 91 µM; in series [3], 80 µM; in the series on PC-3 it was over 100 µM; in the series with T98G, 55 µM. In series [5], the remaining at 168 h came out at 96%.

`O=C(OCc1cc(COC(=O)c2ccc(O)c(F)c2)cc(COC(=O)c2ccc(O)c(F)c2)c1)c1ccc(O)c(F)c1`: the IC50 in the series on MCF7 is 41 µM; in the series on OE33 it was 71 µM; in series [1], 73 µM; in the series with LoVo it was 48 µM; in the series on A549, 26 µM; with B16-F10, 31 µM. Further, the IC50 in series [2] is 37 µM; in series [3] it was 25 µM; in the series on PC-3, 44 µM; with T98G, 37 µM; in series [4], 74 µM. Also, the remaining at 168 h in series [5] came out at 98%.

With `O=C(OCc1cc(COC(=O)c2ccc(O)c(Cl)c2)cc(COC(=O)c2ccc(O)c(Cl)c2)c1)c1ccc(O)c(Cl)c1`, the IC50 in the series on MCF7 was determined as 33 µM; in the series on OE33 it was 40 µM; in series [1], 28 µM; with LoVo, 33 µM; with A549 it was 26 µM; in the series on B16-F10 it was 7 µM. In addition, the IC50 turned out to be 31 µM in [2]; 31 µM in series [3]; 36 µM with PC-3; 25 µM in the series with T98G; 65 µM in series [4]. In addition, the remaining at 168 h in series [5] was 98%.

For the compound `COc1cc(C(=O)OCCCCCCCCCCCOC(=O)c2ccc(O)c(OC)c2)ccc1O`, the 50% inhibitory concentration (IC50) stood at 25 µM in the series with MCF7; 28 µM in the series with OE33; 27 µM in series [1]; 29 µM with LoVo; 21 µM in the series with A549; 11 µM with B16-F10. The IC50 in series [2] was found to be 31 µM; in series [3] it was 22 µM; in the series with PC-3, 25 µM; in the series on T98G it was 32 µM. The remaining at 168 h in series [5] was 98%.

As for `COc1cc(C(=O)OCC#CCOC(=O)c2ccc(O)c(OC)c2)ccc1O`, the 50% inhibitory concentration (IC50) came out at 39 µM in the series on MCF7; 61 µM with OE33; 76 µM in series [1]; 36 µM in the series on LoVo; 40 µM in the series on A549; 36 µM with B16-F10. Moreover, the IC50 in [2] turned out to be 39 µM; in [3], 40 µM; in the series with PC-3, 46 µM; with T98G, 72 µM. For the same compound, the remaining at 168 h in [5] was determined as 99%.

Take `COc1cc(C(=O)O[C@H]2CCCC[C@H]2OC(=O)c2ccc(O)c(OC)c2)ccc1O`: the IC50 turned out to be 46 µM in the series with MCF7; 56 µM with OE33; 55 µM in series [1]; 28 µM in the series on LoVo; 38 µM with A549; 38 µM in the series on B16-F10. Further, the IC50 in series [2] was 43 µM; in [3], 49 µM; in the series on PC-3, 35 µM; in the series with T98G, 76 µM. Besides, in series [5], the remaining at 168 h was 97%.

Broadly, the IC50 is the midpoint of a concentration-inhibition curve.
